Experiment [1] addresses T1, Steroid 17-alpha-hydroxylase/17,20 lyase (Homo sapiens, UniProt P05093).
T1 sequence (P05093 whole entry): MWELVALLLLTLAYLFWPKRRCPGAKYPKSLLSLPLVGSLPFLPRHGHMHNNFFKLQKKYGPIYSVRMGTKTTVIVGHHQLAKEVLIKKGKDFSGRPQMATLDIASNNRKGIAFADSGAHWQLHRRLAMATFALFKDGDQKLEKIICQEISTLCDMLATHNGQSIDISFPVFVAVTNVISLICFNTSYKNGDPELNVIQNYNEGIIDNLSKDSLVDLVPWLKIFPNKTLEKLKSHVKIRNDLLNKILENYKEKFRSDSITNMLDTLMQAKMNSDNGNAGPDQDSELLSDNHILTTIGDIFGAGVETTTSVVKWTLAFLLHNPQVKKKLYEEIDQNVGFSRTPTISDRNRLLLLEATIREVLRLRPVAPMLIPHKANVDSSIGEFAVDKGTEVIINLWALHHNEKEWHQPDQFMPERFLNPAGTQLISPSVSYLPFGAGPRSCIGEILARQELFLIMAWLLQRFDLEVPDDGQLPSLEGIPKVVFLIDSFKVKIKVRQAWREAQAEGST
Kind of experiment: Ability to inhibit the C17,20-lyase enzyme by 50% using 17-alpha-hydroxyprogesterone as substrate.

The target of experiment [2] is T1, Steroid 17-alpha-hydroxylase/17,20 lyase. Put plainly: Ability to inhibit the Steroid 17-alpha-hydroxylase/17,20 lyase enzyme by 50%.
Experiment [3] in a line: Inhibition of Steroid 5-alpha-reductase. More on the design: species or system Homo sapiens. The essentials:
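Testosterone 5α-reductase from human benign prostatic tissue.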

Another experiment concerns the target T2, Aromatase (Homo sapiens, UniProt P11511).
T2 sequence (P11511 whole entry): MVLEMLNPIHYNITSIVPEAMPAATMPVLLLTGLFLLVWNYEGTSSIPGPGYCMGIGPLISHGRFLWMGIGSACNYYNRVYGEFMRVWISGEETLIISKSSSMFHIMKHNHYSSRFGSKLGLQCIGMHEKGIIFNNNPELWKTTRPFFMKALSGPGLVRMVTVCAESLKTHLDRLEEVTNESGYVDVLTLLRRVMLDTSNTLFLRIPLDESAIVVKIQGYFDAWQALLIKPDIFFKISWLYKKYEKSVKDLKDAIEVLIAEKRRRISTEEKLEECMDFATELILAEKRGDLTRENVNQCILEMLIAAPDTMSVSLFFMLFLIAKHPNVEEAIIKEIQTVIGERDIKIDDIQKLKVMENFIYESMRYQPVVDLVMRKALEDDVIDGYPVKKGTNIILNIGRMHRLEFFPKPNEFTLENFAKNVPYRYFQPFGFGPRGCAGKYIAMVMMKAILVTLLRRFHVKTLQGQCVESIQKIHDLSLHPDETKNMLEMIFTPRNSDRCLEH
Kind of experiment: Inhibition of Cytochrome P450 19A1. The essentials: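 Aromatase from the microsomal fraction of human placenta.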

Turning to `C[C@]12CCC3C(CC[C@H]4CC(=O)CC[C@]34C)C1CC=C2c1cccnc1` (some centres not stated), the IC50 was 3 nM in experiment [1] and 4.7 nM in experiment [2].
The matching figures for `C[C@]12CCC(O)CC1=CCC1C2CC[C@]2(C)C(Cc3ccccn3)=CCC12` (some centres not stated): over 10000 nM and over 10000 nM.
As for `C[C@]12CC[C@H](O)CC1=CC[C@@H]1[C@@H]2CC[C@]2(C)C(c3cccnc3)=CC[C@@H]12` [ABIRATERONE], the IC50 is over 50000 nM in experiment [3] and over 20000 nM on Aromatase.
Take `C[C@]12CCC(=O)C=C1CCC1C2CC[C@]2(C)C(c3cccnc3)=CCC12` (some centres not stated): the IC50 in experiment [3] was found to be 10000 nM; against Aromatase, 1800 nM.
On to `C[C@]12CCC3C(CC=C4C[C@@H](O)CC[C@@]43C)C1CCC2c1ccncc1` (single isomer, unassigned), for which the concentration for half-maximal inhibition (IC50) was found to be 53 nM in experiment [1] and 160 nM in experiment [2].
Consider `C[C@]12CC[C@H](O)CC1=CC[C@@H]1[C@@H]2CC[C@]2(C)C(c3ccncc3)=CC[C@@H]12`, for which the IC50 is 1000 nM in experiment [1], over 20000 nM at Aromatase and 4000 nM in experiment [2].
The corresponding values for `C[C@]12CC[C@H](O)CC1=CC[C@@H]1[C@@H]2CC[C@]2(C)C(c3ccccn3)=CC[C@@H]12` are 76 nM, over 20000 nM and 270 nM.
Consider `C[C@]12CCC(Oc3c(F)c(F)c(C(F)(F)F)c(F)c3F)=CC1=CCC1C2CC[C@]2(C)C(c3cccnc3)=CCC12` (some centres not stated), for which the IC50 in experiment [1] and in experiment [2] was over 10000 nM in each case.
With `C[C@]12CC[C@H](O)CC1=CCC1C2CC[C@@]2(C)C1CC[C@@H]2c1cccnc1` (some centres not stated), the concentration for half-maximal inhibition (IC50) turned out to be 23 nM in experiment [1] and 47 nM in experiment [2].
With `C[C@]12CCC(=O)C=C1CCC1C2C(=O)C[C@]2(C)C(c3cccnc3)=CCC12` (some centres not stated), the IC50 in experiment [1] was 2.9 nM; in experiment [2] it was 13 nM.

The values are drawn from ChEMBL document CHEMBL1128420, “Novel steroidal inhibitors of human cytochrome P45017 alpha (17 alpha-hydroxylase-C17,20-lyase): potential agents for the treatment of prostatic cancer” (J Med Chem, 1995).
